Measurements taken from ChEMBL document CHEMBL1138573, “Synthesis and molluscicidal activity of some new thiophene, thiadiazole and pyrazole derivatives” (2009).
≈ marks a conversion by molar mass, not a printed value.

Key:
Format in all cases: functional
[1] = system: Biomphalaria alexandrina; experiment: Molluscicidal activity against Biomphalaria alexandrina assessed as number of dead snail per 10 snails at 4 ppm after 24 hrs
In short: (§1)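 Field-collected B. alexandrina snails held 45 days in the lab, fed daily on lettuce, and checked free of parasitic infection. Compound mixed with a few drops of Tween 20, then suspended in untreated raw River Nile water at seven concentrations of 4–16 ppm, in aerated glass jars. Ten snails of similar size (ca. 7 mm) per jar, kept 24 h at ambient temperature. Run three times and the mean number killed taken. LC50 and LC90 were derived from this mortality. Control was water with Tween 20. Follows WHO guidelines.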

[2] = system: Biomphalaria alexandrina; experiment: Molluscicidal activity against Biomphalaria alexandrina assessed as number of dead snail per 10 snails at 6 ppm after 24 hrs; in short: as §1
[3] = system: Biomphalaria alexandrina; experiment: Molluscicidal activity against Biomphalaria alexandrina assessed as number of dead snail per 10 snails at 8 ppm after 24 hrs; in short: as §1
[4] = system: Biomphalaria alexandrina; experiment: Molluscicidal activity against Biomphalaria alexandrina assessed as number of dead snail per 10 snails at 10 ppm after 24 hrs; in short: as §1
[5] = system: Biomphalaria alexandrina; experiment: Molluscicidal activity against Biomphalaria alexandrina assessed as number of dead snail per 10 snails at 12 ppm after 24 hrs; in short: as §1
[6] = system: Biomphalaria alexandrina; experiment: Molluscicidal activity against Biomphalaria alexandrina assessed as number of dead snail per 10 snails at 14 ppm after 24 hrs; in short: as §1
[7] = system: Biomphalaria alexandrina; experiment: Molluscicidal activity against Biomphalaria alexandrina assessed as number of dead snail per 10 snails at 16 ppm after 24 hrs; in short: as §1
[8] = system: Biomphalaria alexandrina; experiment: Molluscicidal activity against Biomphalaria alexandrina after 24 hrs; conditions: for LC50: Biomphalaria alexandrina, 24 h; in short: as §1

Compound | Activity [1] | Activity [2] | Activity [3] | Activity [4] | Activity [5] | Activity [6] | Activity [7] | LC90 [8] [ppm] | LC50 [8] [µg/mL] | LC100 [8] [ppm]
Cc1c(C(=O)O)sc(Nc2ccccc2)c1C(=O)c1ccccc1 | 1 | 2 | 3 | 5 | 6 | 8 | 10 | 23 | 19 (≈ 56.3 µM) | 
CC(=O)/C(C(=O)c1ccccc1)=C1/SC(C(=O)c2ccccc2)=NN1c1ccccc1 | 2 | 2 | 4 | 6 | 9 | 10 | 10 | 10 | 8 (≈ 18.8 µM) | 
CC(=O)/C(C(=O)c1ccccc1)=C1/SC(C(=O)c2ccccc2)=NN1c1ccc(C)cc1 | 2 | 3 | 5 | 8 | 10 | 10 | 10 | 9 | 5.5 (≈ 12.5 µM) | 
COc1ccc(N2N=C(C(=O)c3ccccc3)S/C2=C(/C(C)=O)C(=O)c2ccccc2)cc1 | 1 | 3 | 4 | 7 | 10 | 10 | 10 | 11 | 6 (≈ 13.1 µM) | 
Cc1n[nH]c(Nc2ccccc2)c1C(=O)c1ccccc1 | 1 | 3 | 4 | 8 | 9 | 10 | 10 | 18 | 13 (≈ 46.9 µM) | 
CCOC(=O)c1sc(Nc2ccccc2)c(C(=O)c2ccccc2)c1C | 0 | 1 | 1 | 2 | 2 | 4 | 10 | 20 | 18 (≈ 49.3 µM) | 
CC(=O)c1sc(Nc2ccccc2)c(C(=O)c2ccccc2)c1C | 1 | 3 | 5 | 8 | 8 | 10 | 10 | 22 | 16 (≈ 47.7 µM) | 
O=C(Nc1cc(Cl)c([N+](=O)[O-])cc1Cl)c1ccccc1O |  |  |  |  |  |  |  |  |  | 1
Cc1c(C(=O)c2ccccc2)sc(Nc2ccccc2)c1C(=O)c1ccccc1 | 1 | 4 | 5 | 6 | 9 | 10 | 10 | 20 | 15.6 (≈ 39.2 µM) | 
